# Experimental data as given in ChEMBL document CHEMBL1914406, “Inhibitory effect of novel 5-O-acyl juglones on mammalian DNA polymerase activity, cancer cell growth and inflammatory response” (Bioorg Med Chem, 2011).
# Calls of active or inactive are those of the source. The calls are words filed in the database; no cut-off is given here.
# System: not listed separately
# Test: Cytotoxicity against mouse RAW264.7 cells
# Assay type: cell-based
# Details: read-out: LD50 (the source's name)
row,Structure (SMILES),CC50 [µM]
1,CC/C=C\C/C=C\C/C=C\CCCCCCCC(=O)Oc1cccc2c1C(=O)C=CC2=O,> 10
2,CC/C=C\C/C=C\C/C=C\C/C=C\C/C=C\CCCC(=O)Oc1cccc2c1C(=O)C=CC2=O,> 10
3,CC(=O)Oc1cccc2c1C(=O)C=CC2=O,> 10
4,CCCCCCCCCCCCCCCCCC(=O)Oc1cccc2c1C(=O)C=CC2=O,> 10

# Organism: Bos taurus
# Test: Inhibition of calf DNA polymerase alpha using bovine deoxyribonuclease 1-treated DNA and dNTP as the DNA template-primer and nucleotide substrate at 10 uM after 60 mins
# Details: not given
row,Structure (SMILES),inhibition
1,CC/C=C\C/C=C\C/C=C\CCCCCCCC(=O)Oc1cccc2c1C(=O)C=CC2=O,Active
2,CC/C=C\C/C=C\C/C=C\C/C=C\C/C=C\CCCC(=O)Oc1cccc2c1C(=O)C=CC2=O,Active
3,CC(=O)Oc1cccc2c1C(=O)C=CC2=O,Active
4,CCCCCCCCCCCCCCCCCC(=O)Oc1cccc2c1C(=O)C=CC2=O,Active

# System: Mus musculus
# Test: Antiinflammatory activity in mouse assessed as inhibition of TPA-induced mouse ear edema at 500 ug/ear administered 30 mins before TPA challenge measured after 7 hrs relative to untreated control
# Assay type: functional, organism-based
# Details: not given
# Procedure, shortened: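 Compound (500 µg) applied to one mouse ear; 30 min later TPA (0.5 µg) applied to both ears. Edema scored after 7 h and expressed as percentage of edema. Mean ± SE, n = 6.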
row,Structure (SMILES),Activity
1,CC/C=C\C/C=C\C/C=C\CCCCCCCC(=O)Oc1cccc2c1C(=O)C=CC2=O,Active
2,CC/C=C\C/C=C\C/C=C\C/C=C\C/C=C\CCCC(=O)Oc1cccc2c1C(=O)C=CC2=O,Active
3,CC(=O)Oc1cccc2c1C(=O)C=CC2=O,Active
4,CCCCCCCCCCCCCCCCCC(=O)Oc1cccc2c1C(=O)C=CC2=O,Active

# Biological target: T1, DNA polymerase kappa (Homo sapiens) (UniProt Q9UBT6)
# T1 sequence (whole entry): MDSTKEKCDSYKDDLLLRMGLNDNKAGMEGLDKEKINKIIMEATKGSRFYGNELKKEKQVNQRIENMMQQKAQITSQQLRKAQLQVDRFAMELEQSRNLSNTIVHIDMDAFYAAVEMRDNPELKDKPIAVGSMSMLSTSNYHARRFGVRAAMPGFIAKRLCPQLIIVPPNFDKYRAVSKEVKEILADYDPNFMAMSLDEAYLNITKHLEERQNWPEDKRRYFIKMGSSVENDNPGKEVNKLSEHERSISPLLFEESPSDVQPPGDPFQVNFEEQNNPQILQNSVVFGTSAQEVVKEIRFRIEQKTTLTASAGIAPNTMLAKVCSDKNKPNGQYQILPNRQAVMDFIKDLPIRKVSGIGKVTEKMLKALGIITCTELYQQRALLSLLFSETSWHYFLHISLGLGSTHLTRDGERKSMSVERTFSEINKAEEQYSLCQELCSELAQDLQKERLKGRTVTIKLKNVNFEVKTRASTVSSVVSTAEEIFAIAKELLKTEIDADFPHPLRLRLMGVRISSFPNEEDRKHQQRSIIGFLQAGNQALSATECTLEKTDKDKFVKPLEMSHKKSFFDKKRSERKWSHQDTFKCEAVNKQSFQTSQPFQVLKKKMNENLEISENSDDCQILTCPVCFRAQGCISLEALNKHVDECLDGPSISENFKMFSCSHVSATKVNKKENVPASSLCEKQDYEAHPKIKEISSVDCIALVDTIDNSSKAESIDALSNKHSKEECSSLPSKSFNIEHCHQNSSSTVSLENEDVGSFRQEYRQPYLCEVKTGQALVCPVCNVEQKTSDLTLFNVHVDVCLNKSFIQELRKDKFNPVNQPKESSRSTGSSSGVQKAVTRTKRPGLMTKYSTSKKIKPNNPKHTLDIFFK
# Test: Inhibition of C-terminal His6-tagged human DNA polymerase kappa (amino acids 1 to 560) using bovine deoxyribonuclease 1-treated DNA and dNTP as the DNA template-primer and nucleotide substrate at 10 uM after 60 mins
# Details: not given
row,Structure (SMILES),inhibition
1,CC/C=C\C/C=C\C/C=C\CCCCCCCC(=O)Oc1cccc2c1C(=O)C=CC2=O,Active
2,CC/C=C\C/C=C\C/C=C\C/C=C\C/C=C\CCCC(=O)Oc1cccc2c1C(=O)C=CC2=O,Active
3,CC(=O)Oc1cccc2c1C(=O)C=CC2=O,Active
4,CCCCCCCCCCCCCCCCCC(=O)Oc1cccc2c1C(=O)C=CC2=O,Active

# Biological target: T1, DNA polymerase kappa (Homo sapiens)
# Test: Inhibition of C-terminal His6-tagged human DNA polymerase kappa (amino acids 1 to 560) using poly(dA)/oligo(dT)18 (A/T = 2/1) and dTTP as the DNA template-primer and nucleotide substrate at 10 uM after 60 mins
# Details: not given
row,Structure (SMILES),inhibition
1,CC/C=C\C/C=C\C/C=C\CCCCCCCC(=O)Oc1cccc2c1C(=O)C=CC2=O,Active
2,CC/C=C\C/C=C\C/C=C\C/C=C\C/C=C\CCCC(=O)Oc1cccc2c1C(=O)C=CC2=O,Active
3,CC(=O)Oc1cccc2c1C(=O)C=CC2=O,Active
4,CCCCCCCCCCCCCCCCCC(=O)Oc1cccc2c1C(=O)C=CC2=O,Active

# Organism: Bos taurus
# Test: Inhibition of calf DNA polymerase alpha using poly(dA)/oligo(dT)18 (A/T = 2/1) and dTTP as the DNA template-primer and nucleotide substrate at 10 uM after 60 mins
# Details: not given
# Procedure, shortened: (§1)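 Compound in DMSO, sonicated 30 s. Premixed 0 °C, 10 min with enzyme (0.05 units) in 50 mM Tris-HCl pH 7.5, 1 mM DTT, 50% glycerol, 0.1 mM EDTA, then added to standard reaction mixture. Template-primers: poly(dA)/oligo(dT)18 (2/1) for pols, oligo(dT)18 for TdT, poly(rA)/oligo(dT)18 for HIV-1 RT, with [3H]dTTP. 60 min at 37 °C (Taq 74 °C). Activity relative to no-inhibitor control; mean ± SE of three experiments.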
row,Structure (SMILES),inhibition
1,CC/C=C\C/C=C\C/C=C\CCCCCCCC(=O)Oc1cccc2c1C(=O)C=CC2=O,Active
2,CC/C=C\C/C=C\C/C=C\C/C=C\C/C=C\CCCC(=O)Oc1cccc2c1C(=O)C=CC2=O,Active
3,CC(=O)Oc1cccc2c1C(=O)C=CC2=O,Active
4,CCCCCCCCCCCCCCCCCC(=O)Oc1cccc2c1C(=O)C=CC2=O,Active

# System: RAW264.7
# Test: Cytotoxicity against mouse RAW264.7 cells at 5 uM
# Assay type: cell-based
# Details: raw264.7, 5 µM
row,Structure (SMILES),Activity
1,CC/C=C\C/C=C\C/C=C\CCCCCCCC(=O)Oc1cccc2c1C(=O)C=CC2=O,Non-toxic
2,CC/C=C\C/C=C\C/C=C\C/C=C\C/C=C\CCCC(=O)Oc1cccc2c1C(=O)C=CC2=O,Non-toxic
3,CC(=O)Oc1cccc2c1C(=O)C=CC2=O,Non-toxic
4,CCCCCCCCCCCCCCCCCC(=O)Oc1cccc2c1C(=O)C=CC2=O,Non-toxic

# Biological target: T2, DNA polymerase lambda (Homo sapiens) (UniProt Q9UGP5)
# T2 sequence (whole entry): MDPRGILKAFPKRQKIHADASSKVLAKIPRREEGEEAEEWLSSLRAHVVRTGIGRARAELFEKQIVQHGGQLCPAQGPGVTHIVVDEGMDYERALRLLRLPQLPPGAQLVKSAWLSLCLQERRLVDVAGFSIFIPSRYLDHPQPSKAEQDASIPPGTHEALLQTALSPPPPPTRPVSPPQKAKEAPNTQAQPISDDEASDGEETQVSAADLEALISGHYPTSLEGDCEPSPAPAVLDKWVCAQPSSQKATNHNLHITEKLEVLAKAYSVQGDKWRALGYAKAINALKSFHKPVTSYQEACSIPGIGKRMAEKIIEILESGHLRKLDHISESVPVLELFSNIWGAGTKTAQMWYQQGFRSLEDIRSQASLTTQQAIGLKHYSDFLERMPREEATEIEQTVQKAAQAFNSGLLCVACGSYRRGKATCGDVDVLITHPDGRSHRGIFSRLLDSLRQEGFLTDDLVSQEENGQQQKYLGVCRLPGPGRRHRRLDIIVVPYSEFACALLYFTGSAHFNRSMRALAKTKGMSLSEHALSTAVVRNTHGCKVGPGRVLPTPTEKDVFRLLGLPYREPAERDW
# Test: Inhibition of recombinant His-tagged human DNA polymerase lambda using bovine deoxyribonuclease 1-treated DNA and dNTP as the DNA template-primer and nucleotide substrate at 10 uM after 60 mins
# Details: not given
row,Structure (SMILES),inhibition
1,CC/C=C\C/C=C\C/C=C\CCCCCCCC(=O)Oc1cccc2c1C(=O)C=CC2=O,Active
2,CC/C=C\C/C=C\C/C=C\C/C=C\C/C=C\CCCC(=O)Oc1cccc2c1C(=O)C=CC2=O,Active
3,CC(=O)Oc1cccc2c1C(=O)C=CC2=O,Active
4,CCCCCCCCCCCCCCCCCC(=O)Oc1cccc2c1C(=O)C=CC2=O,Active

# Biological target: T2, DNA polymerase lambda (Homo sapiens)
# Test: Inhibition of recombinant His-tagged human DNA polymerase lambda using poly(dA)/oligo(dT)18 (A/T = 2/1) and dTTP as the DNA template-primer and nucleotide substrate at 10 uM after 60 mins
# Details: not given
# Procedure, shortened: as §1
row,Structure (SMILES),inhibition
1,CC/C=C\C/C=C\C/C=C\CCCCCCCC(=O)Oc1cccc2c1C(=O)C=CC2=O,Active
2,CC/C=C\C/C=C\C/C=C\C/C=C\C/C=C\CCCC(=O)Oc1cccc2c1C(=O)C=CC2=O,Active
3,CC(=O)Oc1cccc2c1C(=O)C=CC2=O,Active
4,CCCCCCCCCCCCCCCCCC(=O)Oc1cccc2c1C(=O)C=CC2=O,Active

# Organism: Homo sapiens
# Test: Inhibition of histidine-tagged human DNA polymerase gamma using poly(dA)/oligo(dT)18 (A/T = 2/1) and dTTP as the DNA template-primer and nucleotide substrate at 10 uM after 60 mins
# Details: not given
# Procedure, shortened: as §1
row,Structure (SMILES),inhibition
1,CC/C=C\C/C=C\C/C=C\CCCCCCCC(=O)Oc1cccc2c1C(=O)C=CC2=O,Active
2,CC/C=C\C/C=C\C/C=C\C/C=C\C/C=C\CCCC(=O)Oc1cccc2c1C(=O)C=CC2=O,Active
3,CC(=O)Oc1cccc2c1C(=O)C=CC2=O,Active
4,CCCCCCCCCCCCCCCCCC(=O)Oc1cccc2c1C(=O)C=CC2=O,Active

# Organism: Homo sapiens
# Test: Inhibition of histidine-tagged human DNA polymerase gamma using bovine deoxyribonuclease 1-treated DNA and dNTP as the DNA template-primer and nucleotide substrate at 10 uM after 60 mins
# Details: not given
row,Structure (SMILES),inhibition
1,CC/C=C\C/C=C\C/C=C\CCCCCCCC(=O)Oc1cccc2c1C(=O)C=CC2=O,Active
2,CC/C=C\C/C=C\C/C=C\C/C=C\C/C=C\CCCC(=O)Oc1cccc2c1C(=O)C=CC2=O,Active
3,CC(=O)Oc1cccc2c1C(=O)C=CC2=O,Active
4,CCCCCCCCCCCCCCCCCC(=O)Oc1cccc2c1C(=O)C=CC2=O,Active

# System: Nucleic Acid
# Test: Binding affinity to DNA assessed as thermal transition of DNA relative to control
# Assay type: nucleic-acid assay
# Details: not given
row,Structure (SMILES),Activity
1,CC/C=C\C/C=C\C/C=C\CCCCCCCC(=O)Oc1cccc2c1C(=O)C=CC2=O,inactive
2,CC/C=C\C/C=C\C/C=C\C/C=C\C/C=C\CCCC(=O)Oc1cccc2c1C(=O)C=CC2=O,inactive
3,CC(=O)Oc1cccc2c1C(=O)C=CC2=O,inactive
4,CCCCCCCCCCCCCCCCCC(=O)Oc1cccc2c1C(=O)C=CC2=O,inactive
